Source: PMC4681580 (Journal of immunology (Baltimore, Md. : 1950), 2015)
No end group written: not given here.

What was measured:
[1] = target: T1, rTAP1/TAP2a (wild type) (Rattus norvegicus, UniProt P36370+P36372); assay: Competitive inhibition of TC6R crosslinking, wild type TAP; assay type: binding
T1 sequence (P36370 1-725): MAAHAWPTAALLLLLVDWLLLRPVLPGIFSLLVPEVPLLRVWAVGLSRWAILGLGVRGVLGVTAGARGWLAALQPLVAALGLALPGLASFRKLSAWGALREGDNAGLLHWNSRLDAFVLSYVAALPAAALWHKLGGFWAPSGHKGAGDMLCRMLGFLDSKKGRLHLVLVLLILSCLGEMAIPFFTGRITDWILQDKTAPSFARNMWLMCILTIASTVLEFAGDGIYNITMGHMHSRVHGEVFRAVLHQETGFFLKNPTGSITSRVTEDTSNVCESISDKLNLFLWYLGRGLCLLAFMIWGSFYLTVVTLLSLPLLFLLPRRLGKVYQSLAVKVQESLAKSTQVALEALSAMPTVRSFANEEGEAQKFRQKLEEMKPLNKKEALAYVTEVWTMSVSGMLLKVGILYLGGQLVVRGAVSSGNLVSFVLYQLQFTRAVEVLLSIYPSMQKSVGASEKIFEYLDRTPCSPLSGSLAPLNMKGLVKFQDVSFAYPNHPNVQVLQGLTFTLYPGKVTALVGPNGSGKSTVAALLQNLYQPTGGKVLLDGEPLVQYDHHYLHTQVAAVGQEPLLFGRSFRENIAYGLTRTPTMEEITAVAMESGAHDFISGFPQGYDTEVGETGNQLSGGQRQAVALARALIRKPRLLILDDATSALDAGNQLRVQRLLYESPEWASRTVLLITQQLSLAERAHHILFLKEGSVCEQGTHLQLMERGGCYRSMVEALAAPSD
T1 sequence (P36372 1-703): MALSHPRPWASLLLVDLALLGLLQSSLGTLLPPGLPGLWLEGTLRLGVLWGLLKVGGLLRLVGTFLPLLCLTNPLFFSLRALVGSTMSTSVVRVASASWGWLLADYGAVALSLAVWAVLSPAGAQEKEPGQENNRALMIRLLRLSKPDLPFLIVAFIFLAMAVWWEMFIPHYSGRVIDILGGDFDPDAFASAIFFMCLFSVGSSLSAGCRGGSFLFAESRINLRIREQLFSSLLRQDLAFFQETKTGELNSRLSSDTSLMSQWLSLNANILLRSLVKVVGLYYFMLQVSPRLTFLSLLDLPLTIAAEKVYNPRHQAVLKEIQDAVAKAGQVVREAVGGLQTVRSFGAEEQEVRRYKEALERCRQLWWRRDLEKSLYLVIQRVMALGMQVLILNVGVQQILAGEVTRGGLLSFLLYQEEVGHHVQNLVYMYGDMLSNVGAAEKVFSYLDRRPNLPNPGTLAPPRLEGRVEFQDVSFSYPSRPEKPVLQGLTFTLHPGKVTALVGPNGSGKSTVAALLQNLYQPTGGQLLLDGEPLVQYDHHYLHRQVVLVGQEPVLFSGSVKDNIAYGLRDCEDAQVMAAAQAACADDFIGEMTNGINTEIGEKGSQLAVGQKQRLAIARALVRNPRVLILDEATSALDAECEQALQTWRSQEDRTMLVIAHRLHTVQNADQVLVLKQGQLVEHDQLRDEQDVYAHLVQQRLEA
Procedure, shortened: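 Rat TAP1/TAP2a expressed in baculovirus-infected Sf21 microsomes. Microsomes were incubated with 1 μM FITC-lysine peptide with Cys at position 6, plus unlabeled competitor peptide, on ice for 10 min in PBS pH 7.4. BMOE was added (0.2 mM final) for 10 min at room temperature and quenched with 10 mM DTT. Products were resolved by SDS-PAGE and fluorescence imaged at 520 nm.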

[2] = target: T2, rTAP1/TAP2a(E218M) (Rattus norvegicus, UniProt P36370+P36372, E218M); assay: Peptide transport assay, E218M mutant; assay type: biochemical; settings: FITC-labeled peptide 1 μM, 37 °C, 5 min, with or without 5 mM ATP
T2 sequence (P36370 1-725): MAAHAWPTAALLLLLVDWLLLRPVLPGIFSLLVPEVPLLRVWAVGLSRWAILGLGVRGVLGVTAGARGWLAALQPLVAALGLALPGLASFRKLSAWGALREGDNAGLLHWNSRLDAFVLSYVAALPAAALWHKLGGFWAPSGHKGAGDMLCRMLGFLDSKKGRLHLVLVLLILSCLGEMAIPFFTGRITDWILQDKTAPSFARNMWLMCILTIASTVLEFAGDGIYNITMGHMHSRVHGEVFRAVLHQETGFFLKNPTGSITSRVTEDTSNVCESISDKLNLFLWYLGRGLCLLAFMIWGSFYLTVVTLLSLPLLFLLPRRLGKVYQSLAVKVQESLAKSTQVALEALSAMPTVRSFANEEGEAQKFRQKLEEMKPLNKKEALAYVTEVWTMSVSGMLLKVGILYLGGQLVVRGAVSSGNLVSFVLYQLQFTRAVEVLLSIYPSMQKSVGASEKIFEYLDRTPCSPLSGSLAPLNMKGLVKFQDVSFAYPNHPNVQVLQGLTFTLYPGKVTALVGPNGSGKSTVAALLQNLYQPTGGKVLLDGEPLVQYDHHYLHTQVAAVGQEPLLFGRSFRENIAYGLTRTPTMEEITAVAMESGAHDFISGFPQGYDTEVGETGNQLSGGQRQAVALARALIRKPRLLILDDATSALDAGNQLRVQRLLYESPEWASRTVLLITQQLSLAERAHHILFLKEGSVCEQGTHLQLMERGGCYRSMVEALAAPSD
T2 sequence (P36372 1-703 E218M): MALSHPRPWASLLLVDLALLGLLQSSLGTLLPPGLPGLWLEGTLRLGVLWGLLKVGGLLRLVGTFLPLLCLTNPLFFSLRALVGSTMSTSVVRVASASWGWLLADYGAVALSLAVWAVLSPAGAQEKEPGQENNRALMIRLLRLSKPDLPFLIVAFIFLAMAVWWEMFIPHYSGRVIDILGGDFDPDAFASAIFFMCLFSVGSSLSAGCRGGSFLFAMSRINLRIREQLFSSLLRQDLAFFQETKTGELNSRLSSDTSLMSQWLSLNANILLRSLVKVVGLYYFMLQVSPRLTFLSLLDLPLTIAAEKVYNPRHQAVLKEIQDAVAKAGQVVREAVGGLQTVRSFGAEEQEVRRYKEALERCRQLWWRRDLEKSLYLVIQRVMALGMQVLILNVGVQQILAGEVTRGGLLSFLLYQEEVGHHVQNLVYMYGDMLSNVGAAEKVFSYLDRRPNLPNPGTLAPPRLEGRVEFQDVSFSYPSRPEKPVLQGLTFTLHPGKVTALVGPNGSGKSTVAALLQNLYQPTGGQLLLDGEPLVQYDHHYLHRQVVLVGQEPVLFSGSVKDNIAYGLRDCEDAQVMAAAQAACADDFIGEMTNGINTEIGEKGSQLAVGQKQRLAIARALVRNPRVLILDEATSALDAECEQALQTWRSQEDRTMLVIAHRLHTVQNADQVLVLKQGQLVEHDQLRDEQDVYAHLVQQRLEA
Procedure, shortened: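 Sf21 cells were grown to confluence and infected with baculoviruses (MOI 5–20) expressing His-tagged rTAP1 and Flag-tagged rTAP2 variants; microsomes were made after 72 h. Lysis was in 1% NP40, and glycosylated peptide was recovered on Con A-Sepharose. Fluorescence was read in triplicate to give +ATP/−ATP ratios, normalized to wild type (100%) and TAP-free microsomes (0%). Paired two-tailed t-tests were applied.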

| Substance | IC50 [1] [nM] | effect of mutation on transport efficiency versus wild type [2] |
| --- | --- | --- |
| RYWANATKSR [RR] | 300 |  |
| TVDNK*TAYV |  | did not significantly affect |
